Tests used:
Rattus norvegicus [1] = organism: Rattus norvegicus; experiment: Influence (5 uM) on transacetylase catalyzed time dependent activation of NADPH cytochrome C reductase at pre-incubation time being 30 mins; type: functional
Outline: (§1)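 Rat liver microsomes were preincubated at 37 °C with test compound (in DMSO) in 0.05 M phosphate buffer, pH 7.7. Aliquots were taken at 5, 10, 20 and 30 min into a cuvette with EDTA, cytochrome C and NADPH. NADPH–cytochrome C reductase activity was followed at 550 nm. Values are means of four observations.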

[2] = The compound was evaluated for in Vitro binding of AFB1 to DNA in rat liver microsomes; Pre-incubation time being 30 mins; conditions: Microsome
[3] = The compound was evaluated for in Vitro binding of AFB1 to DNA in rat liver microsomes; Pre-incubation time being 10 mins; conditions: Microsome
Rattus norvegicus [4] = organism: Rattus norvegicus; experiment: Influence (5 uM) on transacetylase catalyzed time dependent activation of NADPH cytochrome C reductase at pre-incubation time being 10 mins; type: functional; outline: as §1
Rattus norvegicus [5] = organism: Rattus norvegicus; experiment: Influence (5 uM) on transacetylase catalyzed time dependent activation of NADPH cytochrome C reductase at pre-incubation time being 5 mins; type: functional; outline: as §1
[6] = The compound was evaluated for in Vitro binding of AFB1 to DNA in rat liver microsomes; Pre-incubation time being 20 mins; conditions: Microsome
Rattus norvegicus [7] = organism: Rattus norvegicus; experiment: Influence (5 uM) on transacetylase catalyzed time dependent activation of NADPH cytochrome C reductase at pre-incubation time being 20 mins; type: functional; outline: as §1
Rattus norvegicus [8] = organism: Rattus norvegicus; experiment: Effect of compound on AFB1-induced micronuclei formation in rat bone marrow cells in the presence of AFB1 (Activity: Micronucleated cells/1000 cells); type: functional
Rattus norvegicus [9] = organism: Rattus norvegicus; experiment: Effect of compound on AFB1-induced micronuclei formation in rat bone marrow cells (Activity: Micronucleated cells/1000 cells); type: functional
Rattus norvegicus [10] = organism: Rattus norvegicus; experiment: Influence (2 uM) on transacetylase catalyzed time dependent activation of NADPH cytochrome C reductase at pre-incubation time being 5 mins; type: functional; outline: as §1
Rattus norvegicus [11] = organism: Rattus norvegicus; experiment: Influence (2 uM) on transacetylase catalyzed time dependent activation of NADPH cytochrome C reductase at pre-incubation time being 10 mins; type: functional; outline: as §1
Rattus norvegicus [12] = organism: Rattus norvegicus; experiment: Influence (2 uM) on transacetylase catalyzed time dependent activation of NADPH cytochrome C reductase at pre-incubation time being 30 mins; type: functional; outline: as §1
Rattus norvegicus [13] = organism: Rattus norvegicus; experiment: Influence (2 uM) on transacetylase catalyzed time dependent activation of NADPH cytochrome C reductase at pre-incubation time being 20 mins; type: functional; outline: as §1

| Compound | Activation (Rattus norvegicus [1]) [%] | inhibition [2] [%] | inhibition [3] [%] | Activation (Rattus norvegicus [4]) [%] | Activation (Rattus norvegicus [5]) [%] | inhibition [6] [%] | Activation (Rattus norvegicus [7]) [%] | Activity (Rattus norvegicus [8]) | Activity (Rattus norvegicus [9]) | Activation (Rattus norvegicus [10]) [%] | Activation (Rattus norvegicus [11]) [%] | Activation (Rattus norvegicus [12]) [%] | Activation (Rattus norvegicus [13]) [%] |
| --- | --- | --- | --- | --- | --- | --- | --- | --- | --- | --- | --- | --- | --- |
| Cc1cc(=O)oc2c(O)c(O)ccc12 [4-METHYLDAPHNETIN] | 3.5 | 8.9 | 8.5 | 2.5 | 2.8 | 8.2 | 3.1 | – | – | – | – | – | – |
| CC(=O)Oc1cc(OC(C)=O)c2c(=O)c(OC(C)=O)c(-c3ccc(OC(C)=O)c(OC(C)=O)c3)oc2c1 | 37 | 18 | 6.7 | 13.3 | 7.1 | 12.8 | 25 | 4.75 | 2.25 | – | – | – | – |
| CC(=O)Oc1ccc2c(C)cc(=O)oc2c1OC(C)=O | – | 56.8 | 19 | – | – | 37.5 | – | 3.75 | 2.25 | 10.2 | 18.9 | 57.6 | 39.9 |
| O=c1c(O)c(-c2ccc(O)c(O)c2)oc2cc(O)cc(O)c12 [QUERCETIN] | 5.7 | 6.2 | 5.7 | 3.3 | 3.7 | 5.2 | 5.4 | 6 | 2 | – | – | – | – |

Source: ChEMBL document CHEMBL1135327, “Comparison of the prevention of aflatoxin b(1)-induced genotoxicity by quercetin and quercetin pentaacetate” (2002)
